# Reference: ChEMBL document CHEMBL1147926, “Synthetic chalcones, flavanones, and flavones as antitumoral agents: biological evaluation and structure-activity relationships” (Bioorg Med Chem, 2007)
# Tests used:
# HT-29 [1] = test: Growth inhibition of HT29 cells by sulforhodamine assay; type: functional, cell-based; settings: Homo sapiens
# Method in brief: (§1)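 Cells grown in supplemented RPMI with 10% FBS at 37 °C, 5% CO2, 48 h, then exposed to increasing compound concentrations (1 mM stocks in 10% DMSO) for 24 h. Sulforhodamine B read-out after TCA fixation at A540. IC50 is the concentration halving absorbance relative to solvent control. Duplicates, at least two repetitions, means reported.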
# HT-29 [2] = test: Cytotoxicity against human HT29 cells ATCC HTB38 in aerobic condition assessed as survival at 100 uM by sulforhodamine assay; type: functional; settings: read-out: Activity
# Method in brief: (§2)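 Cells kept in RPMI with L-glutamine, penicillin/streptomycin, non-essential amino acids (1% each) and 10% FBS, 37 °C, 5% CO2, 48 h; compound added from 1 mM stock in 10% DMSO to final 100 µM, 24 h exposure. TCA fixation 1 h at 4 °C, sulforhodamine B staining, Tris pH 10.0, A540. Survival = (T/C)×100 versus solvent control; duplicates, two repetitions averaged.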
# MCF7 [3] = test: Growth inhibition of MCF7 cells by sulforhodamine assay; type: functional, cell-based; settings: Homo sapiens; method in brief: as §1
# TK-10 [4] = test: Cytotoxicity against human TK10 cells in aerobic condition assessed as survival at 100 uM by sulforhodamine assay; type: functional; settings: read-out: Activity; method in brief: as §2
# TK-10 [5] = test: Growth inhibition of TK10 cells by sulforhodamine assay; type: functional, cell-based; settings: Homo sapiens; method in brief: as §1
# MCF7 [6] = test: Cytotoxicity against human MCF7 cells […] in aerobic condition assessed as survival at 100 uM by sulforhodamine assay; type: functional; settings: read-out: Activity; method in brief: as §2
# [7] = Growth inhibition of HK2 cells by sulforhodamine assay; type: cell-based; settings: Homo sapiens, HK-2
IC50 (HT-29 [1]),IC50 (MCF7 [3]),Compound,viability at 100 µM (HT-29 [2]),viability at 100 µM (TK-10 [4]),IC50 (TK-10 [5]),viability at 100 µM (MCF7 [6]),IC50 [7]
54 µM,90 µM,COc1ccc(/C=C/C(=O)c2ccccc2)cc1 [4-METHOXY CHALCONE],2%,2%,53 µM,30%,23.2 µM
–,–,COc1ccc(/C=C/C(=O)c2c(O)cc(OC)cc2OC)cc1 [FLAVOKAWAIN A],–,71%,–,60%,–
–,–,COc1cc(O)c(C(=O)/C=C/c2ccccc2Br)c(OC)c1,87%,53%,–,82%,–
–,–,CC(=O)Nc1ccc(/C=C/C(=O)c2ccccc2O)cc1,87%,89%,–,79%,–
–,–,O=c1cc(-c2ccc(Cl)cc2)oc2ccccc12,100%,74%,–,100%,–
–,–,CC(=O)Nc1ccc(/C=C/C(=O)c2ccccc2)cc1,3%,5%,–,24%,–
–,–,COc1cc(O)c(C(=O)/C=C/c2ccc(OC)c(OC)c2)c(OC)c1,–,100%,–,89%,–
–,–,CCCCCCOc1ccc(/C=C/C(=O)c2ccccc2O)cc1,97%,62%,–,76%,–
–,–,O=C(/C=C/c1ccc([N+](=O)[O-])cc1)c1ccccc1O,94%,34%,–,43%,–
–,–,Nc1ccc(/C=C/C(=O)c2ccccc2O)cc1,98%,91%,–,43%,–
–,–,COc1ccc(/C=C/C(=O)c2ccccc2O)cc1,97%,4%,67 µM,10%,23.7 µM
–,–,O=C1CC(c2ccc(Br)cc2)Oc2ccccc21 (stereo not given),61%,16%,–,26%,–
–,–,O=C1CC(c2ccc(OCc3ccccc3)cc2)Oc2ccccc21 (stereo not given),69%,78%,–,76%,–
–,–,CSc1ccc(C(O)CC(=O)c2ccccc2O)cc1 (stereo not given),100%,100%,–,90%,–
–,–,O=C(/C=C/c1ccc(Cl)cc1)c1ccccc1 [4-CHLORO CHALCONE],9%,2%,–,56%,–
–,–,O=C(/C=C/c1ccco1)c1ccccc1O,40%,48%,–,60%,–
–,–,COc1ccc(-c2cc(=O)c3ccccc3o2)cc1 [4'-METHOXYFLAVONE],100%,82%,–,100%,–
–,–,O=C(/C=C/C=C/c1ccccc1)c1ccccc1O,–,100%,–,84%,–
–,–,COc1ccc(C2CC(=O)c3ccccc3O2)cc1 (stereo not given),100%,36%,–,2%,–
–,–,O=C(/C=C/c1ccccc1Br)c1ccccc1O,0%,3%,–,100%,–
–,–,O=C(/C=C/c1ccc(Br)cc1)c1ccccc1,28%,90%,–,44%,–
–,–,O=C(/C=C/c1ccccc1Br)c1ccccc1,26%,2%,–,32%,–
–,–,COc1ccc(C2CC(=O)c3ccccc3O2)cc1OC (stereo not given),68%,69%,–,81%,–
–,–,O=C1CC(c2ccccc2Br)Oc2ccccc21 (stereo not given),44%,54%,–,12%,–
45 µM,–,O=C(/C=C/c1ccc(Cl)cc1)c1ccccc1O,25%,3%,–,41%,–
–,–,COc1ccc(/C=C/C(=O)c2ccccc2O)cc1OCc1ccccc1,100%,100%,–,100%,–
–,–,CSc1ccc(/C=C/C(=O)c2ccccc2O)cc1,76%,91%,–,75%,–

IC50 (HT-29 [1]),IC50 (MCF7 [3]),Compound,viability at 100 µM (HT-29 [2]),viability at 100 µM (TK-10 [4]),IC50 (TK-10 [5]),viability at 100 µM (MCF7 [6]),IC50 [7]
–,–,O=C1CC(c2ccc3c(c2)OCO3)Oc2ccccc21 (stereo not given),100%,100%,–,100%,–
–,–,O=C(/C=C/c1ccccc1Br)c1ccc(OCc2ccccc2)cc1O,80%,65%,–,74%,–
13.8 µM,6.7 µM,O=C(/C=C/c1ccccn1)c1ccccc1O,15%,1%,12.2 µM,4%,7.9 µM
–,–,O=C(/C=C/c1ccc2c(c1)OCO2)c1ccccc1O,69%,50%,–,79%,11.6 µM
–,95 µM,COc1ccc(/C=C/C(=O)c2ccccc2O)cc1OC,70%,2%,90 µM,1%,–
–,–,O=C(/C=C/c1ccc(OCc2ccccc2)cc1)c1ccccc1O,59%,64%,–,56%,–
–,–,O=C(/C=C/c1ccccc1)c1ccc(OCc2ccccc2)cc1O,99%,72%,–,74%,–
–,–,COc1cc(/C=C/C(=O)c2ccccc2O)ccc1OCc1ccccc1,100%,90%,–,97%,–
–,–,O=c1cc(-c2ccccc2)oc2ccccc12 [FLAVONE],90%,87%,–,57%,–
–,–,O=C(/C=C/c1ccc(O)cc1)c1ccccc1O,9%,5%,–,3%,–
–,–,CCCCCCCCCOc1ccc(/C=C/C(=O)c2ccccc2O)cc1,98%,77%,–,86%,–
70 µM,63 µM,O=C(/C=C/c1ccccc1)c1ccccc1 [CHALCONE],5%,2%,42 µM,19%,30.5 µM
–,–,CCCCOc1ccc(/C=C/C(=O)c2ccc(OCCCC)cc2O)cc1,99%,79%,–,81%,–
–,–,O=c1cc(-c2ccc(Br)cc2)oc2ccccc12,100%,94%,–,73%,48 µM
85 µM,78 µM,O=C(/C=C/c1ccccc1)c1ccccc1O [2'-HYDROXYCHALCONE],14%,0%,79 µM,3%,24.4 µM
–,–,CN(C)c1ccc(/C=C/C(=O)c2ccccc2O)cc1,65%,76%,–,87%,–
–,–,O=c1cc(-c2ccccc2Br)oc2ccccc12,61%,69%,–,36%,–
–,–,O=C(/C=C/c1ccc(Br)cc1)c1ccccc1O,71%,60%,–,43%,33.8 µM
–,–,O=C(/C=C/c1ccccc1[N+](=O)[O-])c1ccccc1O,100%,100%,–,100%,–
–,–,O=C(CCc1ccc(OCc2ccccc2)cc1)c1ccccc1O,100%,95%,–,89%,–
–,–,O=C1CC(c2ccccc2)Oc2ccccc21 (stereo not given) [FLAVANONE],69%,79%,–,54%,–
–,–,O=C(/C=C/c1ccc(OCc2ccccc2)cc1)c1ccc(OCc2ccccc2)cc1O,100%,92%,–,100%,–
–,–,COc1ccc(OC)c(/C=C/C(=O)c2ccccc2O)c1,92%,56%,–,45%,–
–,–,CSc1ccc(/C=C/C(=O)c2ccccc2)cc1,46%,0%,–,47%,–
–,–,O=C(/C=C/c1ccc(OCc2ccccc2)c(I)c1)c1ccccc1O,100%,78%,–,81%,–
–,–,COc1ccc(/C=C/C(=O)c2ccccc2O)cc1I,92%,41%,–,96%,–
